Laboratory results from ChEMBL document CHEMBL1125259, “Lipophilic glycosyl phosphotriester derivatives of AZT: synthesis, NMR transmembrane transport study, and antiviral activity” (1991).

Experiments:
Assay type in all cases: functional
[1] = test system: CCRF-CEM; experiment: Concentration required to reduce the viability of uninfected cells (CEM-CL13) by 50% on day 22.; settings: Homo sapiens, 528 h, read-out: CD50 (the source's name)
Procedure, shortened: (§1)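 CEM-C113 cells (1×10^5 cells/mL) were infected with HIV-1 LAV-Bru or mock-infected, with compound dilutions in triplicate, for at least 7 days. Medium with or without drug was renewed every 3–4 days for longer runs. MTT absorbance was read at 540 nm. CD50 = 50% reduction of mock-infected absorbance; ED50 = dose giving 50% protection from CPE. Values are averages of at least two experiments.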

[2] = molecular target: Human immunodeficiency virus type 1 reverse transcriptase (Human immunodeficiency virus 1) (UniProt Q72547); experiment: Compounds were evaluated for anti-RT activity by MTT dose and %protection was reported at 7 days of culture
Procedure, shortened: (§2)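 HIV-1 was preincubated with compound at 25 µM for 60 min at 37 °C, pelleted, and added to CEM-C113 cells (1×10^5 cells/mL) for 60 min at 37 °C. Medium was then replaced without compound. At days 7 and 9, viability was read by MTT assay on 100 µL of cell suspension.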

[3] = molecular target: Human immunodeficiency virus type 1 reverse transcriptase (Human immunodeficiency virus 1) (UniProt Q72547); experiment: Compound ability to inhibit the production of HIV reverse transcriptase (RT) in preinfected PBL (peripheral blood lymphocytes) at 21 days at a concentration 5 uM
Procedure, shortened: (§3)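 PBL were infected with HIV-1 for 1 h at 37 °C, washed twice, and resuspended in complete medium with 10% interleukin-2 and anti-human α-interferon (1000 units/mL). Cells were plated at 1×10^6 cells/well with or without compound. At each time point, 50 µL supernatant was taken for RT assay ([³H]dTTP incorporation, cpm).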

[4] = molecular target: Human immunodeficiency virus type 1 reverse transcriptase (Human immunodeficiency virus 1) (UniProt Q72547); experiment: Compound ability to inhibit the production of HIV reverse transcriptase (RT) in culture supernatant of monocytic U937 on at 11 days at a concentration 1 uM
Procedure, shortened: (§4)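 HIV-1-infected monocytic U937 cultures were kept up to 14 days with compound. Supernatant RT activity was measured as for CEM-C113, as [³H] cpm/50 µL. % inhibition = 100 − 100 × (cpm of treated samples / cpm of control virus).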

[5] = molecular target: Human immunodeficiency virus type 1 reverse transcriptase (Human immunodeficiency virus 1) (UniProt Q72547); experiment: Compound ability to inhibit the production of HIV reverse transcriptase (RT) in preinfected PBL (peripheral blood lymphocytes) at 10 days at a concentration 1 uM; procedure, shortened: as §3
[6] = molecular target: Human immunodeficiency virus type 1 reverse transcriptase (Human immunodeficiency virus 1) (UniProt Q72547); experiment: Compound ability to inhibit the production of HIV reverse transcriptase (RT) in preinfected PBL (peripheral blood lymphocytes) at 7 days at a concentration 5 uM; procedure, shortened: as §3
[7] = molecular target: Human immunodeficiency virus type 1 reverse transcriptase (Human immunodeficiency virus 1) (UniProt Q72547); experiment: Compound ability to inhibit the production of HIV reverse transcriptase (RT) in culture supernatant of monocytic U937 on at 7 days at a concentration 1 uM; procedure, shortened: as §4
[8] = molecular target: Human immunodeficiency virus type 1 reverse transcriptase (Human immunodeficiency virus 1) (UniProt Q72547); experiment: Percent inhibition evaluated for anti-RT activity at 0 days of culture; design: concentration or dose not given beside the values; settings: concentration not given here
Procedure, shortened: (§5)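 HIV-1 (12 500 CCID50) was preincubated with compound at 25 µM final for 60 min at 37 °C, pelleted by ultracentrifugation and resuspended. RT was measured at once with poly(rA)-oligo(dT) and ³H-dTTP (1 h, 37 °C, cpm). Treated virus was then put on CEM-C113 cells for 60 min and replaced with compound-free medium. Supernatant RT was read at days 7 and 9.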

[9] = molecular target: Human immunodeficiency virus type 1 reverse transcriptase (Human immunodeficiency virus 1) (UniProt Q72547); experiment: Compound ability to inhibit the production of HIV reverse transcriptase (RT) in preinfected PBL (peripheral blood lymphocytes) at 7 days at a concentration 1 uM; procedure, shortened: as §3
[10] = molecular target: Human immunodeficiency virus type 1 reverse transcriptase (Human immunodeficiency virus 1) (UniProt Q72547); experiment: Compounds were evaluated for anti-RT activity by MTT dose and % cell / viability was reported at 7 days of culture; procedure, shortened: as §2
[11] = molecular target: Human immunodeficiency virus type 1 reverse transcriptase (Human immunodeficiency virus 1) (UniProt Q72547); experiment: Compounds were evaluated for anti-RT activity by MTT dose and %protection was reported at 13 days of culture
[12] = molecular target: Human immunodeficiency virus type 1 reverse transcriptase (Human immunodeficiency virus 1) (UniProt Q72547); experiment: Compound ability to inhibit the production of HIV reverse transcriptase (RT) in preinfected PBL (peripheral blood lymphocytes) at 14 days at a concentration 5 uM; procedure, shortened: as §3
[13] = molecular target: Human immunodeficiency virus type 1 reverse transcriptase (Human immunodeficiency virus 1) (UniProt Q72547); experiment: Compound ability to inhibit the production of HIV reverse transcriptase (RT) in culture supernatant of monocytic U937 on at 14 days at a concentration 1 uM; procedure, shortened: as §4
[14] = test system: CCRF-CEM; experiment: Concentration required to reduce the viability of uninfected cells (CEM-CL13) by 50% on day 11.; settings: Homo sapiens, 264 h, read-out: CD50 (the source's name); procedure, shortened: as §1
[15] = molecular target: Human immunodeficiency virus type 1 reverse transcriptase (Human immunodeficiency virus 1) (UniProt Q72547); experiment: Percent inhibition measured as the production of HIV reverse transcriptase (RT) in culture supernatant of monocytic U937 on at 7 days at a concentration 1 uM
Procedure, shortened: (§6)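 U937 cells in RPMI 1640 with 5% heat-inactivated FCS, penicillin, streptomycin and polybrene (2 μg/mL), 37 °C, 5% CO2. Infected with HIV-1 LAV-Bru; compounds diluted in PBS. 50 μL supernatant aliquots were assayed for RT: 1 h, 37 °C, pH 7.8, Mg2+, poly(rA)-oligo(dT), [3H]dTTP, TCA-pyrophosphate stop, filter counting. % inhibition = 100 − 100 × (treated cpm / virus-control cpm).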

[16] = molecular target: Human immunodeficiency virus type 1 reverse transcriptase (Human immunodeficiency virus 1) (UniProt Q72547); experiment: Compound ability to inhibit the production of HIV reverse transcriptase (RT) in culture supernatant of CEM-CL13 on at 26 days at a concentration 0.2 uM
Procedure, shortened: (§7)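 CEM-C113 cells in RPMI 1640 with 5% heat-inactivated FCS and polybrene (2 µg/mL) were plated at 1×10^5 cells/mL with compound in PBS, in triplicate, and infected with HIV-1 LAV-Bru. From day 7, every 3–4 days, fresh medium with or without drug was added and 50 µL supernatant was taken for RT microassay. The RT microassay used poly(rA)-oligo(dT) and (methyl-³H)dTTP for 1 h at 37 °C, with TCA precipitation, read as cpm/50 µL.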

[17] = molecular target: Human immunodeficiency virus type 1 reverse transcriptase (Human immunodeficiency virus 1) (UniProt Q72547); experiment: Percent inhibition measured as the production of HIV reverse transcriptase (RT) in culture supernatant of monocytic U937 on at 11 days at a concentration 1 uM; procedure, shortened: as §6
[18] = test system: CCRF-CEM; experiment: Concentration that reduced by 50% the HIV induced CPE (cytopathic effect) on day 11.; settings: Homo sapiens, 264 h, read-out: ED50 (the source's name); procedure, shortened: as §1
[19] = molecular target: Human immunodeficiency virus type 1 reverse transcriptase (Human immunodeficiency virus 1) (UniProt Q72547); experiment: Compounds were evaluated for anti-RT activity at 7 days of culture; procedure, shortened: as §5
[20] = molecular target: Human immunodeficiency virus type 1 reverse transcriptase (Human immunodeficiency virus 1) (UniProt Q72547); experiment: Percent inhibition evaluated for anti-RT activity at 7 days of culture; design: concentration or dose not given beside the values; settings: concentration not given here; procedure, shortened: as §5
[21] = molecular target: Human immunodeficiency virus type 1 reverse transcriptase (Human immunodeficiency virus 1) (UniProt Q72547); experiment: Compound ability to inhibit the production of HIV reverse transcriptase (RT) in culture supernatant of CEM-CL13 on at 7 days at a concentration 0.2 uM; procedure, shortened: as §7
[22] = molecular target: Human immunodeficiency virus type 1 reverse transcriptase (Human immunodeficiency virus 1) (UniProt Q72547); experiment: Compound ability to inhibit the production of HIV reverse transcriptase (RT) in culture supernatant of CEM-CL13 on at 22 days at a concentration 0.2 uM; procedure, shortened: as §7
[23] = molecular target: Human immunodeficiency virus type 1 reverse transcriptase (Human immunodeficiency virus 1) (UniProt Q72547); experiment: Compounds were evaluated for anti-RT activity at 9 days of culture; procedure, shortened: as §5
[24] = test system: CCRF-CEM; experiment: Concentration required to reduce the viability of uninfected cells (CEM-CL13) by 50% on day 19.; settings: Homo sapiens, 456 h, read-out: CD50 (the source's name); procedure, shortened: as §1
[25] = molecular target: Human immunodeficiency virus type 1 reverse transcriptase (Human immunodeficiency virus 1) (UniProt Q72547); experiment: Compounds were evaluated for anti-RT activity by MTT dose and %protection was reported at 9 days of culture; procedure, shortened: as §2
[26] = test system: CCRF-CEM; experiment: Concentration that reduced by 50% the HIV induced CPE (cytopathic effect) on day 22.; settings: Homo sapiens, 528 h, read-out: ED50 (the source's name); procedure, shortened: as §1
[27] = test system: CCRF-CEM; experiment: Concentration that reduced by 50% the HIV induced CPE (cytopathic effect) on day 7.; settings: Homo sapiens, 168 h, read-out: ED50 (the source's name); procedure, shortened: as §1

With `CCCCCCCCCCCCCCCCOP(=O)(OC[C@H]1OC(O)[C@@H](O)[C@@H](O)[C@@H]1O)OC[C@H]1OC(n2cc(C)c(=O)[nH]c2=O)C[C@@H]1N=[N+]=[N-]` (some centres not stated) as the molecule, how does the CC50 [1] read?
Its CC50 is 2500 nM.

And the Protection [2]?
The Protection was 68%.

And the Activity (c.p.m. 50ul-1) [3]?
The Activity (c.p.m. 50ul-1) was 22400.

What about the Activity (c.p.m. 50ul-1) [4] of the same molecule?
Its Activity (c.p.m. 50ul-1) is 225000.

And the Activity (c.p.m. 50ul-1) [5]?
The Activity (c.p.m. 50ul-1) was 71500.

And the Activity (c.p.m. 50ul-1) [6]?
Its Activity (c.p.m. 50ul-1) is 3140.

And the Activity (c.p.m. 50ul-1) [7]?
The Activity (c.p.m. 50ul-1) was 122000.

And the inhibition [8]?
Its inhibition is 30%.

What about the Activity (c.p.m. 50ul-1) [9] of the same molecule?
The Activity (c.p.m. 50ul-1) was 9320.

And the Cell viability [10]?
Its Cell viability is 77%.

What about the Protection [11] of the same molecule?
Its Protection is 10%.

What about the Activity (c.p.m. 50ul-1) [12] of the same molecule?
Its Activity (c.p.m. 50ul-1) is 58300.

What about the Activity (c.p.m. 50ul-1) [13] of the same molecule?
Its Activity (c.p.m. 50ul-1) is 35000.

And the CC50 [14]?
Its CC50 is 2600 nM.

What about the inhibition [15] of the same molecule?
The inhibition was 51%.

What about the Activity (c.p.m. 50ul-1) [16] of the same molecule?
Its Activity (c.p.m. 50ul-1) is 73000.

What about the inhibition [17] of the same molecule?
The inhibition was 0%.

And the EC50 [18]?
Its EC50 is 300 nM.

And the Activity (c.p.m. 50ul-1) [19]?
Its Activity (c.p.m. 50ul-1) is 18000.

What about the inhibition [20] of the same molecule?
The inhibition was 71%.

What about the Activity (c.p.m. 50ul-1) [21] of the same molecule?
Its Activity (c.p.m. 50ul-1) is 4000.

What about the Activity (c.p.m. 50ul-1) [22] of the same molecule?
The Activity (c.p.m. 50ul-1) was 24000.

What about the Activity (c.p.m. 50ul-1) [23] of the same molecule?
The Activity (c.p.m. 50ul-1) was 10000.

And the CC50 [24]?
Its CC50 is 2500 nM.

And the Protection [25]?
Its Protection is 18%.

What about the EC50 [26] of the same molecule?
Its EC50 is 400 nM.

And the EC50 [27]?
The EC50 was 140 nM.
